Test results from ChEMBL document CHEMBL1130160 (J Med Chem, 1997).

Tests used:
Rattus norvegicus [1] = assay: Percent decrease in serum cholesterol relative to OVX control at 1 mg/kg in rat; type: functional
Outline: (§1)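 OVX Sprague–Dawley rats (75 days old), 5–6 per group, dosed once daily by oral gavage for 4 consecutive days, starting 14 days after ovariectomy. Vehicle was 20% β-hydroxycyclodextrin at 1 mL/kg, or 1.5% carboxymethylcellulose in some cases. Rats were fasted after the last dose and bled by cardiac puncture next morning.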

Estrogen receptor = Estrogen receptor (Homo sapiens, UniProt Q92731+P03372); conditions: mcf7
Rattus norvegicus [2] = assay: Percent decrease in serum cholesterol relative to OVX control at 0.1 mg/kg in rat was determined (in vivo); type: functional; outline: as §1
Rattus norvegicus [3] = assay: Percent decrease in serum cholesterol relative to OVX control at 10 mg/kg in rat was determined (in vivo); type: functional; outline: as §1
Rattus norvegicus [4] = assay: Minimum effective dose at which significant increase in uterine eosinophil peroxidase (EPO) activity in rat was determined (in vivo); type: functional; conditions: read-out: MED
Rattus norvegicus [5] = assay: Minimum effective dose at which significant increase in uterine weight/body weight in rat was determined (in vivo); expressed as % increase relative to ovariectomized (OVX) controls; type: functional
Outline: (§2)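 In 75-day OVX Sprague–Dawley rats dosed orally for 4 days, beginning 2 weeks post-ovariectomy with 5–6 rats per group, whole uteri were weighed the morning after fasting. MED is the lowest dose giving a significant (p≤0.05) rise in uterine weight/body weight, expressed as % increase over OVX controls ±SE.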

Rattus norvegicus [6] = assay: Minimum effective dose at which significant increase in uterine weight/body weight in rat was determined (in vivo); type: functional; conditions: read-out: MED; outline: as §2
Rattus norvegicus [7] = assay: Dose required to reduce serum cholesterol by 50% relative to OVX controls was determined (in vivo); type: functional; outline: as §1
Rattus norvegicus [8] = assay: Eosinophil peroxidase activity expressed as Vmax was determined in rat (in vivo) Eosinophil peroxidase activity expressed as Vmax was determined in rat (in vivo); type: functional; set-up: unit not given here
Rattus norvegicus [9] = assay: Percent decrease in serum cholesterol relative to OVX control at 0.1 mg/kg in rats; type: functional; outline: as §1
Rattus norvegicus [10] = assay: Percent decrease in serum cholesterol relative to OVX control at 1.0 mg/kg in rats; type: functional; outline: as §1

| SMILES | IC50 (Estrogen receptor) [nM] | Decrease (Rattus norvegicus [1]) [%] | Decrease (Rattus norvegicus [2]) [%] | Decrease (Rattus norvegicus [3]) [%] | minimal effective dose (Rattus norvegicus [4]) [mg/kg] | Increase (Rattus norvegicus [5]) [%] | minimal effective dose (Rattus norvegicus [6]) [mg/kg] | ED50 (Rattus norvegicus [7]) [mg/kg] | Eosinophil peroxidase activity (Vmax) (Rattus norvegicus [8]) | Decrease (Rattus norvegicus [9]) [%] | Decrease (Rattus norvegicus [10]) [%] |
| --- | --- | --- | --- | --- | --- | --- | --- | --- | --- | --- | --- |
| Cl.O=C(c1ccc(OCCN2CCCCC2)cc1)c1c(-c2ccccc2)sc2ccccc12 | 300 | 72.6 | 59.4 | 45.6 | > 10 | 59.2 | 0.1 | < 0.1 | – | – | – |
| CSc1ccc(-c2sc3cc(O)ccc3c2C(=O)c2ccc(OCCN3CCCCC3)cc2)cc1 | – | 51.5 | 27.7 | 75.3 | 1 | 50.2 | 1 | 0.9 | 37.5 | – | – |
| C#Cc1ccc2c(C(=O)c3ccc(OCCN4CCCCC4)cc3)c(-c3ccc(O)cc3)sc2c1 | – | 58.7 | 39.4 | 65.8 | > 10 | 27.8 | 1 | 0.5 | – | – | – |
| C=Cc1ccc(-c2sc3cc(O)ccc3c2C(=O)c2ccc(OCCN3CCCCC3)cc2)cc1 | – | 41.5 | -7 | 49.7 | 1 | 26.9 | 0.1 | 10 | 48 | – | – |
| CCc1sc2cc(O)ccc2c1C(=O)c1ccc(OCCN2CCCCC2)cc1 | – | – | – | 31.1 | > 10 | 55.03 | 10 | – | – | 4.4 | 26.5 |
| COC(=O)c1ccc(-c2sc3cc(O)ccc3c2C(=O)c2ccc(OCCN3CCCCC3)cc2)cc1 | – | 42.1 | 23.8 | 56.1 | 10 | 37.2 | 1 | 3.8 | 13.2 | – | – |
| O=C(c1ccc(OCCN2CCCCC2)cc1)c1c(-c2cc[n+]([O-])cc2)sc2cc(O)ccc12 | 100 | – | – | 42.6 | > 10 | – | > 10 | > 10 | – | -16.6 | 1.8 |

Now from value to compound, other results behind:

| IC50 (Estrogen receptor) [nM] | SMILES | Decrease (Rattus norvegicus [1]) [%] | Decrease (Rattus norvegicus [2]) [%] | Decrease (Rattus norvegicus [3]) [%] | minimal effective dose (Rattus norvegicus [4]) [mg/kg] | Increase (Rattus norvegicus [5]) [%] | minimal effective dose (Rattus norvegicus [6]) [mg/kg] | ED50 (Rattus norvegicus [7]) [mg/kg] | Eosinophil peroxidase activity (Vmax) (Rattus norvegicus [8]) | Decrease (Rattus norvegicus [9]) [%] | Decrease (Rattus norvegicus [10]) [%] |
| --- | --- | --- | --- | --- | --- | --- | --- | --- | --- | --- | --- |
| 2.3 | Cl.O=C(c1ccc(OCCN2CCCCC2)cc1)c1c(-c2ccc(F)cc2)sc2cc(O)ccc12 | 46 | 20.6 | 71.9 | > 10 | 50.2 | 1 | 1.4 | – | – | – |
| 300 | O=C(c1ccc(OCCN2CCCCC2)cc1)c1c(-c2ccc(O)cc2)sc2c(O)cccc12 | -11.7 | -6.1 | -3.4 | > 10 | 43.5 | 10 | – | – | – | – |
| 10 | CCCCc1ccc(-c2sc3cc(O)ccc3c2C(=O)c2ccc(OCCN3CCCCC3)cc2)cc1 | 14.5 | 21.3 | 72 | 10 | – | > 10 | 2.3 | 20.8 | – | – |
| 1000 | COc1ccc(-c2sc3cc(O)ccc3c2C(=O)c2ccc(OCCN3CCCCC3)cc2)cc1 | 75.6 | 65.2 | 72.6 | > 10 | – | > 10 | < 0.1 | – | – | – |
| 1000 | NC(=O)c1ccc2c(C(=O)c3ccc(OCCN4CCCCC4)cc3)c(-c3ccc(O)cc3)sc2c1 | – | – | – | > 10 | 30.7 | 10 | – | – | – | -14.9 |
| 190 | O=C(c1ccc(OCCN2CCCCC2)cc1)c1c(-c2ccc(O)cc2)sc2cccc(O)c12 | 18 | 29.6 | 31.8 | > 10 | – | > 10 | > 10 | – | – | – |
| 1000 | Cl.O=C(c1ccc(OCCN2CCCCC2)cc1)c1c(-c2ccc(O)cc2)sc2cc(Cl)ccc12 | -6.8 | -5.1 | 37.6 | > 10 | 49.6 | 10 | > 10 | – | – | – |
| 2.3 | O=C(c1ccc(OCCN2CCCCC2)cc1)c1c(-c2ccc(O)c(Cl)c2)sc2cc(O)ccc12 | 52.7 | – | – | > 10 | 30.3 | 10 | 1.2 | – | – | – |
